Laboratory results from ChEMBL document CHEMBL1909525, “Synthesis and anticonvulsant activity of novel 2,6-diketopiperazine derivatives. Part 1: perhydropyrrole[1,2-a]pyrazines” (Eur J Med Chem, 2011).
Activity calls are given as the source filed them. No cut-off for these calls is given here.

What was measured:
Mus musculus [1] = assay: Anticonvulsant activity in albino Carworth Farms No.1 mouse assessed as protection against electric-current for 3 secs-induced seizure at 100 mg/kg, ip after 4 hrs by 6Hz minimal clonic seizure test; assay type: functional, organism-based; set-up: dose 100 mg/kg
In short: (§1)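 6 Hz psychomotor seizure test in mice. Compound given i.p. as a suspension in 0.5% methylcellulose. Corneal stimulation at 32 mA, 0.2-ms monopolar rectangular pulses at 6 Hz for 3 s, from a constant-current device. Tests run 0.25–4 h after dosing. A mouse counted as protected if it resumed normal exploratory behaviour within 10 s; scored as protected/tested.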

Mus musculus [2] = assay: Anticonvulsant activity in albino Carworth Farms No.1 mouse assessed as protection against subcutaneous metrazol-induced seizure at 30 mg/kg, ip after 4 hrs; assay type: functional, organism-based; set-up: dose 30 mg/kg
In short: (§2)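 Mouse scMET test. Compound given i.p. (30, 100 or 300 mg/kg) in 0.5% methylcellulose. Pentylenetetrazole 85 mg/kg (CD97) given s.c. at 0.5 or 4 h, then mice observed for 30 min. Protection is absence of clonic spasms; scored as protected/tested.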

Mus musculus [3] = assay: Anticonvulsant activity in albino Carworth Farms No.1 mouse assessed as protection against subcutaneous metrazol-induced seizure at 300 mg/kg, ip after 0.5 hrs; assay type: functional, organism-based; set-up: dose 300 mg/kg; in short: as §2
Mus musculus [4] = assay: Anticonvulsant activity in ip dosed albino Carworth Farms No.1 mouse assessed as time needs to show peak effect for electric-current for 3 secs-induced seizure after 0.25 hrs by 6Hz minimal clonic seizure test; assay type: functional
Mus musculus [5] = assay: Neurotoxicity in albino Carworth Farms No.1 mouse assessed as motor impairment at 30 mg/kg, ip after 0.5 hrs by rotarod test; assay type: toxicity, organism-based; set-up: dose 30 mg/kg, route intraperitoneal; conditions: in vivo
In short: (§3)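 Rotorod neurotoxicity in mice at 6 r.p.m. Compound given i.p. (30, 100, 300 mg/kg) in 0.5% methylcellulose; tested at 30 min and 4 h. Impairment is inability to keep equilibrium on the rod for a given time; scored as impaired/tested.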

Mus musculus [6] = assay: Anticonvulsant activity in albino Carworth Farms No.1 mouse assessed as protection against maximal electroshock-induced seizure at 100 mg/kg, ip after 4 hrs; assay type: functional, organism-based; set-up: dose 100 mg/kg
In short: (§4)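 Mouse MES test with compound given i.p. (30, 100 or 300 mg/kg) in 0.5% methylcellulose; tested at 0.5 and 4 h. Corneal stimulus of 50 mA at 60 Hz for 0.2 s, electrodes primed with 0.5% butacaine in 0.9% NaCl. Protection is abolition of hindlimb tonic extension; scored as protected/tested.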

Mus musculus [7] = assay: Neurotoxicity in albino Carworth Farms No.1 mouse assessed as motor impairment at 100 mg/kg, ip after 2 hrs by rotarod test; assay type: toxicity, organism-based; set-up: dose 100 mg/kg, route intraperitoneal; conditions: in vivo
In short: (§5)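 Rotorod neurotoxicity in mice (18–25 g) following i.p. dosing of a suspension in 0.5% methylcellulose in water, tested at intervals between 0.25 and 4 h. Impairment was scored as failure to keep equilibrium on a 6 r.p.m. rod, reported as number impaired/number tested.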

Mus musculus [8] = assay: Anticonvulsant activity in albino Carworth Farms No.1 mouse assessed as protection against maximal electroshock-induced seizure at 300 mg/kg, ip after 0.5 hrs; assay type: functional, organism-based; set-up: dose 300 mg/kg; in short: as §4
Mus musculus [9] = assay: Anticonvulsant activity in ip dosed albino Carworth Farms No.1 mouse assessed as protection against electric-current for 3 secs-induced seizure after 0.25 hrs by 6Hz minimal clonic seizure test; assay type: functional; conditions: albino Carworth Farms No.1, ip
Mus musculus [10] = assay: Anticonvulsant activity in albino Carworth Farms No.1 mouse assessed as protection against electric-current for 3 secs-induced seizure at 100 mg/kg, ip after 0.25 hrs by 6Hz minimal clonic seizure test; assay type: functional, organism-based; set-up: dose 100 mg/kg; in short: as §1
Mus musculus [11] = assay: Anticonvulsant activity in albino Carworth Farms No.1 mouse assessed as protection against maximal electroshock-induced seizure at 30 mg/kg, ip after 0.5 hrs; assay type: functional, organism-based; set-up: dose 30 mg/kg; in short: as §4
Mus musculus [12] = assay: Anticonvulsant activity in albino Carworth Farms No.1 mouse assessed as protection against subcutaneous metrazol-induced seizure at 30 mg/kg, ip after 0.5 hrs; assay type: functional, organism-based; set-up: dose 30 mg/kg; in short: as §2
Mus musculus [13] = assay: Anticonvulsant activity in albino Carworth Farms No.1 mouse assessed as protection against maximal electroshock-induced seizure at 300 mg/kg, ip after 4 hrs; assay type: functional, organism-based; set-up: dose 300 mg/kg; in short: as §4
Mus musculus [14] = assay: Anticonvulsant activity in albino Carworth Farms No.1 mouse assessed as protection against subcutaneous metrazol-induced seizure at 100 mg/kg, ip after 0.5 hrs; assay type: functional, organism-based; set-up: dose 100 mg/kg; in short: as §2
Mus musculus [15] = assay: Anticonvulsant activity in albino Carworth Farms No.1 mouse assessed as protection against electric-current for 3 secs-induced seizure at 100 mg/kg, ip after 2 hrs by 6Hz minimal clonic seizure test; assay type: functional, organism-based; set-up: dose 100 mg/kg; in short: as §1
Mus musculus [16] = assay: Neurotoxicity in albino Carworth Farms No.1 mouse assessed as motor impairment at 100 mg/kg, ip after 0.25 hrs by rotarod test; assay type: toxicity, organism-based; set-up: dose 100 mg/kg, route intraperitoneal; conditions: in vivo; in short: as §5
Mus musculus [17] = assay: Neurotoxicity in albino Carworth Farms No.1 mouse assessed as motor impairment at 300 mg/kg, ip after 0.5 hrs by rotarod test; assay type: toxicity, organism-based; set-up: dose 300 mg/kg, route intraperitoneal; conditions: in vivo; in short: as §3
Mus musculus [18] = assay: Neurotoxicity in albino Carworth Farms No.1 mouse assessed as motor impairment at 100 mg/kg, ip after 0.5 hrs by rotarod test; assay type: toxicity, organism-based; set-up: dose 100 mg/kg, route intraperitoneal; conditions: in vivo; in short: as §3
Mus musculus [19] = assay: Anticonvulsant activity in albino Carworth Farms No.1 mouse assessed as protection against subcutaneous metrazol-induced seizure at 100 mg/kg, ip after 4 hrs; assay type: functional, organism-based; set-up: dose 100 mg/kg; in short: as §2
Mus musculus [20] = assay: Anticonvulsant activity in albino Carworth Farms No.1 mouse assessed as protection against maximal electroshock-induced seizure at 100 mg/kg, ip after 0.5 hrs; assay type: functional, organism-based; set-up: dose 100 mg/kg; in short: as §4
[21] = Neurotoxicity in ip dosed albino Carworth Farms No.1 mouse assessed as motor impairment after 0.5 hrs by rotarod test; assay type: toxicity, organism-based; conditions: Carworth Farms No.1 (albino), in vivo
In short: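 Rotorod test in mice (18–25 g) dosed i.p. with compound suspended in 0.5% methylcellulose in water. Tested 30 min after dosing. Impairment was scored as inability to keep equilibrium on a 6 r.p.m. rod. TD50 came from groups of ≥8 mice at the time of peak effect, with 95% confidence intervals by probit analysis (Finney method).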

Mus musculus [22] = assay: Anticonvulsant activity in albino Carworth Farms No.1 mouse assessed as protection against maximal electroshock-induced seizure at 30 mg/kg, ip after 4 hrs; assay type: functional, organism-based; set-up: dose 30 mg/kg; in short: as §4
Mus musculus [23] = assay: Neurotoxicity in albino Carworth Farms No.1 mouse assessed as motor impairment at 300 mg/kg, ip after 4 hrs by rotarod test; assay type: toxicity, organism-based; set-up: dose 300 mg/kg, route intraperitoneal; conditions: in vivo; in short: as §3
Mus musculus [24] = assay: Neurotoxicity in albino Carworth Farms No.1 mouse assessed as motor impairment at 100 mg/kg, ip after 1 hr by rotarod test; assay type: toxicity, organism-based; set-up: dose 100 mg/kg, route intraperitoneal; conditions: in vivo; in short: as §5
Mus musculus [25] = assay: Anticonvulsant activity in albino Carworth Farms No.1 mouse assessed as protection against subcutaneous metrazol-induced seizure at 300 mg/kg, ip after 4 hrs; assay type: functional, organism-based; set-up: dose 300 mg/kg; in short: as §2
Mus musculus [26] = assay: Neurotoxicity in albino Carworth Farms No.1 mouse assessed as motor impairment at 30 mg/kg, ip after 4 hrs by rotarod test; assay type: toxicity, organism-based; set-up: dose 30 mg/kg, route intraperitoneal; conditions: in vivo; in short: as §3
Mus musculus [27] = assay: Neurotoxicity in albino Carworth Farms No.1 mouse assessed as motor impairment at 100 mg/kg, ip after 4 hrs by rotarod test; assay type: toxicity, organism-based; set-up: dose 100 mg/kg, route intraperitoneal; conditions: in vivo; in short: as §3
[28] = Neurotoxicity in po dosed albino Sprague-Dawley rat assessed as motor impairment after 0.25 hrs by rotarod test; assay type: toxicity, organism-based; conditions: in vivo
In short: (§6)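 Rats dosed orally, compound in 0.5% methylcellulose. MES at 150 mA, 60 Hz, 0.2 s; scMET with pentylenetetrazole 70 mg/kg s.c. plus 30 min observation; rotorod for toxicity.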

Mus musculus [29] = assay: Anticonvulsant activity in ip dosed albino Carworth Farms No.1 mouse assessed as protection against maximal electroshock-induced seizure after 0.25 hrs; assay type: functional; conditions: albino Carworth Farms No.1, ip
In short: (§7)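 Mouse quantification at the time of peak effect, compound given i.p. in 0.5% methylcellulose. Groups of at least eight mice received varied doses until at least two points fell between 100 and 0% response. ED50 (MES, scMET) and TD50 (rotorod) with 95% CI by probit analysis (Finney). PI = TD50/ED50 MES.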

Mus musculus [30] = assay: Anticonvulsant activity in ip dosed albino Carworth Farms No.1 mouse assessed as time needs to show peak effect for protection against maximal electroshock-induced seizure; assay type: functional
Rattus norvegicus [31] = assay: Anticonvulsant activity in po dosed albino Sprague-Dawley rat assessed as protection against subcutaneous metrazol-induced seizure after 0.25 hrs; assay type: functional; in short: as §6
Rattus norvegicus [32] = assay: Anticonvulsant activity in po dosed albino Sprague-Dawley rat assessed as time needs to show peak effect for protection against maximal electroshock-induced seizure after 0.25 hrs; assay type: functional; in short: as §6
Mus musculus [33] = species: Mus musculus; assay: Protective index, ratio of TD50 for albino Carworth Farms No.1 mouse to ED50 for albino Carworth Farms No.1 mouse by maximal electroshock-induced seizure test; assay type: functional
In short: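 Mouse quantification at the time of peak effect, compound given i.p. in 0.5% methylcellulose. Groups of at least eight mice received varied doses until at least two points fell between 100 and 0% response. PI = TD50/ED50 MES.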

Mus musculus [34] = assay: Anticonvulsant activity in ip dosed albino Carworth Farms No.1 mouse assessed as protection against subcutaneous metrazol-induced seizure after 0.25 hrs; assay type: functional; conditions: albino Carworth Farms No.1, 0.25 h; in short: as §7
Rattus norvegicus [35] = assay: Anticonvulsant activity in po dosed albino Sprague-Dawley rat assessed as protection against maximal electroshock-induced seizure after 0.25 hrs; assay type: functional; in short: as §6
Rattus norvegicus [36] = species: Rattus norvegicus; assay: Protective index, ratio of TD50 for albino Sprague-Dawley rat to ED50 for albino Sprague-Dawley rat by maximal electroshock-induced seizure test; assay type: functional

CCOC(=O)CN1C(=O)[C@H](c2ccccc2)N2CCC[C@H]2C1=O
Activity (Mus musculus [1]): inactive | Activity (Mus musculus [2]): inactive | Activity (Mus musculus [3]): inactive | Time (Mus musculus [4]): 0.25 h | Activity (Mus musculus [5]): Non-toxic | Activity (Mus musculus [6]): inactive | Activity (Mus musculus [7]): Non-toxic | Activity (Mus musculus [8]): Active | ED50 (Mus musculus [9]): 55.6 mg/kg | Activity (Mus musculus [10]): Active | Activity (Mus musculus [11]): inactive | Activity (Mus musculus [12]): inactive | Activity (Mus musculus [13]): Active | Activity (Mus musculus [14]): inactive | Activity (Mus musculus [15]): inactive | Activity (Mus musculus [16]): Non-toxic | Activity (Mus musculus [17]): Toxic | Activity (Mus musculus [18]): Non-toxic | Activity (Mus musculus [19]): inactive | Activity (Mus musculus [20]): Active | TD50 at 0.5 h [21]: 178 mg/kg | Activity (Mus musculus [22]): inactive | Activity (Mus musculus [23]): Non-toxic | Activity (Mus musculus [24]): Non-toxic | Activity (Mus musculus [25]): inactive | Activity (Mus musculus [26]): Non-toxic | Activity (Mus musculus [27]): Non-toxic

O=C1NC(=O)C(c2ccccc2)(c2ccccc2)N1 [PHENYTOIN]
TD50 at 0.25 h [28]: > 1000 mg/kg | ED50 (Mus musculus [29]): 5.64 mg/kg | Time (Mus musculus [30]): 1 h | ED50 (Rattus norvegicus [31]): > 500 mg/kg | Time (Rattus norvegicus [32]): 4 h | Ratio TD50/ED50 (Mus musculus [33]): 7.3 | ED50 (Mus musculus [34]): > 50 mg/kg | ED50 (Rattus norvegicus [35]): 28.1 mg/kg | Ratio TD50/ED50 (Rattus norvegicus [36]): >36.6
